Data published in ChEMBL document CHEMBL3046785, “Antifungal activity of borrelidin produced by a Streptomyces strain isolated from soybean” (J Agric Food Chem, 2012).
In brackets after ≈: the same amount, converted by molar mass.

Columns and labels:
[1] = system: Phytophthora sojae; experiment: Antifungal activity against Phytophthora sojae race 1 in germinated soybean seeds assessed as root length at 4 mg/L after 48 hr compound at 25% WP (untreated control = 4.15 +/- 0.71 cm); format: functional
[2] = system: Phytophthora sojae; experiment: Antifungal activity against Phytophthora sojae race 1 in germinated soybean seeds assessed as root length at 20 mg/L after 48 hr compound at 25% WP (untreated control = 4.15 +/- 0.71 cm); format: functional
[3] = system: Phytophthora sojae; experiment: Antifungal activity against Phytophthora sojae race 1 in germinated soybean seeds assessed as root length at 40 mg/L after 48 hr compound at 25% WP (untreated control = 4.15 +/- 0.71 cm); format: functional
[4] = system: Phytophthora sojae; experiment: Antifungal activity against Phytophthora sojae race 1 in germinated soybean seeds assessed as lesion length at 4 mg/L after 48 hr compound at 25% WP (untreated control = 3.34 +/- 0.64 cm); format: functional
[5] = system: Phytophthora sojae; experiment: Antifungal activity against Phytophthora sojae race 1 in germinated soybean seeds assessed as lesion length at 20 mg/L after 48 hr compound at 25% WP (untreated control = 3.34 +/- 0.64 cm); format: functional
[6] = system: Phytophthora sojae; experiment: Antifungal activity against Phytophthora sojae race 1 in germinated soybean seeds assessed as lesion length at 40 mg/L after 48 hr compound at 25% WP (untreated control = 3.34 +/- 0.64 cm); format: functional
[7] = system: Phytophthora sojae; experiment: Antifungal activity against Phytophthora sojae race 1 in germinated soybean seeds assessed as disease control efficacy at 4 mg/L after 48 hr compound at 25% WP relative to control; format: functional
In short: (§1)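 Seeds (Hefeng-25) were surface-sterilised (10% NaOCl, 20 min), rinsed, and germinated at 30 °C until roots exceeded 10 mm, five per dish on wet filter paper. Roots received 2 mL of solution: 1% Tween 80 in water, or 25% WP in water (4/20/40 mg/L = 1/5/10 mg a.i./L). A 7 mm race 1 disk was placed on the roots and removed after 24 h. After 48 h at 28 °C, roots were rated 0–4 and disease index computed. Efficiency is relative to the inoculated Tween control. Three experiments.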

[8] = system: Phytophthora sojae; experiment: Antifungal activity against Phytophthora sojae race 1 in germinated soybean seeds assessed as disease control efficacy at 20 mg/L after 48 hr compound at 25% WP relative to control; format: functional; in short: as §1
[9] = system: Phytophthora sojae; experiment: Antifungal activity against Phytophthora sojae race 1 in germinated soybean seeds assessed as disease control efficacy at 40 mg/L after 48 hr compound at 25% WP relative to control; format: functional; in short: as §1
[10] = system: Phytophthora sojae; experiment: Antifungal activity against Phytophthora sojae race 1 assessed as growth inhibition at 28 degC after 7 days (beneficial crop soybean); format: functional, organism-based; details: race 1, 168 h
In short: (§2)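 Race-specific mycelial growth assay on carrot agar (CA) at 28 °C. Test article was dissolved in methanol, diluted with water and added to CA; a 0.2% methanol plate served as negative control. A 5 mm plug from the colony margin was centred on each plate. Colony diameters were recorded once the control was covered. Inhibition = (1 − D/Dc) × 100. EC50/EC95 came from linear regression. Run in triplicate.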

[11] = system: Phytophthora sojae; experiment: Antifungal activity against Phytophthora sojae race 3 assessed as growth inhibition at 28 degC after 7 days (beneficial crop soybean); format: functional, organism-based; details: race 3, 168 h; in short: as §2
[12] = system: Phytophthora sojae; experiment: Antifungal activity against Phytophthora sojae race 4 assessed as growth inhibition at 28 degC after 7 days (beneficial crop soybean); format: functional, organism-based; details: race 4, 168 h; in short: as §2
[13] = system: Phytophthora sojae; experiment: Antifungal activity against Phytophthora sojae race 5 assessed as growth inhibition at 28 degC after 7 days (beneficial crop soybean); format: functional, organism-based; details: race 5, 168 h; in short: as §2
[14] = system: Phytophthora sojae; experiment: Antifungal activity against Phytophthora sojae race 9 assessed as growth inhibition at 28 degC after 7 days (beneficial crop soybean); format: functional, organism-based; details: race 9, 168 h; in short: as §2
[15] = system: Phytophthora sojae; experiment: Antifungal activity against Phytophthora sojae race 13 assessed as growth inhibition at 28 degC after 7 days (beneficial crop soybean); format: functional, organism-based; details: race 13, 168 h; in short: as §2
[16] = system: Phytophthora sojae; experiment: Antifungal activity against Phytophthora sojae race 44 assessed as growth inhibition at 28 degC after 7 days (beneficial crop soybean); format: functional, organism-based; details: race 44, 168 h; in short: as §2
[17] = system: Phytophthora sojae; experiment: Antifungal activity against Phytophthora sojae race 54 assessed as growth inhibition at 28 degC after 7 days (beneficial crop soybean); format: functional, organism-based; details: race 54, 168 h; in short: as §2
[18] = system: Glycine max; experiment: Phytotoxicity against germinated Glycine max (soybean) seeds at 10 mg/L; format: organism-based; details: in vivo
[19] = system: Phytophthora sojae; experiment: Antifungal activity against Phytophthora sojae race 1 in germinated soybean seeds assessed as root length at 1 mg/L after 48 hr (untreated control = 4.15 +/- 0.71 cm); format: functional
[20] = system: Phytophthora sojae; experiment: Antifungal activity against Phytophthora sojae race 1 in germinated soybean seeds assessed as root length at 5 mg/L after 48 hr (untreated control = 4.15 +/- 0.71 cm); format: functional
[21] = system: Phytophthora sojae; experiment: Antifungal activity against Phytophthora sojae race 1 in germinated soybean seeds assessed as root length at 10 mg/L after 48 hr (untreated control = 4.15 +/- 0.71 cm); format: functional
[22] = system: Phytophthora sojae; experiment: Antifungal activity against Phytophthora sojae race 1 in germinated soybean seeds assessed as lesion length at 1 mg/L after 48 hr (untreated control = 3.34 +/- 0.64 cm); format: functional
[23] = system: Phytophthora sojae; experiment: Antifungal activity against Phytophthora sojae race 1 in germinated soybean seeds assessed as lesion length at 5 mg/L after 48 hr (untreated control = 3.34 +/- 0.64 cm); format: functional
[24] = system: Phytophthora sojae; experiment: Antifungal activity against Phytophthora sojae race 1 in germinated soybean seeds assessed as lesion length at 10 mg/L after 48 hr (untreated control = 3.34 +/- 0.64 cm); format: functional
[25] = system: Phytophthora sojae; experiment: Antifungal activity against Phytophthora sojae race 1 in germinated soybean seeds assessed as disease control efficacy at 1 mg/L after 48 hr relative to control; format: functional; in short: as §1
[26] = system: Phytophthora sojae; experiment: Antifungal activity against Phytophthora sojae race 1 in germinated soybean seeds assessed as disease control efficacy at 5 mg/L after 48 hr relative to control; format: functional; in short: as §1
[27] = system: Phytophthora sojae; experiment: Antifungal activity against Phytophthora sojae race 1 in germinated soybean seeds assessed as disease control efficacy at 10 mg/L after 48 hr relative to control; format: functional; in short: as §1

SMILES	EC50 [10] [µg/mL]	EC95 [10] [µg/mL]	EC50 [11] [µg/mL]	EC95 [11] [µg/mL]	EC50 [12] [µg/mL]	EC95 [12] [µg/mL]	EC50 [13] [µg/mL]	EC95 [13] [µg/mL]	EC50 [14] [µg/mL]	EC95 [14] [µg/mL]	EC50 [15] [µg/mL]	EC95 [15] [µg/mL]	EC50 [16] [µg/mL]	EC95 [16] [µg/mL]	EC50 [17] [µg/mL]	EC95 [17] [µg/mL]	also measured
COCC(=O)N(c1c(C)cccc1C)C(C)C(=O)OC (stereo unspecified) [METALAXYL]	0.35 (≈ 1.25 µM)	6.82 (≈ 24.4 µM)	0.17 (≈ 0.609 µM)	4.63 (≈ 16.6 µM)	0.18 (≈ 0.644 µM)	8.03 (≈ 28.7 µM)	0.3 (≈ 1.07 µM)	11.6 (≈ 41.5 µM)	0.34 (≈ 1.22 µM)	11.8 (≈ 42.3 µM)	0.32 (≈ 1.15 µM)	7.55 (≈ 27 µM)	0.28 (≈ 1 µM)	12.2 (≈ 43.9 µM)	0.3 (≈ 1.07 µM)	13.3 (≈ 47.5 µM)	Activity [1]: 6.21 cm; Activity [2]: 6.48 cm; Activity [3]: 6.73 cm; Activity [4]: 2.57 cm; Activity [5]: 1.34 cm; Activity [6]: 0.62 cm; Efficacy [7]: 45.52%; Efficacy [8]: 71.97%; Efficacy [9]: 87.7%
C[C@@H]1C[C@H](C)C[C@H](C)[C@@H](O)CC(=O)O[C@H]([C@@H]2CCC[C@H]2C(=O)O)C/C=C/C=C(/C#N)[C@H](O)[C@@H](C)C1 [BORRELIDIN]	0.0056 (≈ 0.0114 µM)	0.026 (≈ 0.0531 µM)	0.0051 (≈ 0.0104 µM)	0.021 (≈ 0.0429 µM)	0.0038 (≈ 0.00776 µM)	0.017 (≈ 0.0347 µM)	0.0052 (≈ 0.0106 µM)	0.02 (≈ 0.0408 µM)	0.0053 (≈ 0.0108 µM)	0.02 (≈ 0.0408 µM)	0.0057 (≈ 0.0116 µM)	0.021 (≈ 0.0429 µM)	0.0047 (≈ 0.0096 µM)	0.018 (≈ 0.0368 µM)	0.0057 (≈ 0.0116 µM)	0.021 (≈ 0.0429 µM)	Activity [18]: Non-toxic; Activity [19]: 6.24 cm; Activity [20]: 6.53 cm; Activity [21]: 6.81 cm; Activity [22]: 1.91 cm; Activity [23]: 0.73 cm; Activity [24]: 0.25 cm; Efficacy [25]: 56.25%; Efficacy [26]: 80.76%; Efficacy [27]: 94.72%
